# Insulin prom act: TRM-6 insulin promoter activation | 0.81% of 130,000 active | TRM-6 cells (human fetal islet line), insulin promoter eGFP reporter, imaging; plate-scaled: unstimulated 0, stimulated control 100 | activation, % at 2 µM | AID 1296;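 active = activation at 2 µM above a set limit, confirmed on inspection of the cell images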;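 note: share of cells whose green reporter signal exceeds an intensity cutoff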
#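 System – TRM-6 insulin promoter–eGFP reporter cells · Probe or stimulus – 0.75 µM tamoxifen as reporter inducer · Dosing – single-point 2 µM compound dose · Incubation – tamoxifen pre-incubation 15 h overnight, then compound exposure 48 h at 37 °C · Measured by – fixed-cell fluorescence microscopy, eGFP plus Hoechst · Evaluation – percent GFP-positive cells normalized to per-plate controls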
# A number is an active result; – = inactive; [ ] = another dose, or the depositor's remark. The full list was thinned out, with hits kept by preference.
SMILES,Insulin prom act
COc1cc(C(=O)Nc2ccccc2C2COC(=O)C2=N)cc(OC)c1OC (stereo not drawn),–
Cc1cccc(NC(=O)C2CCCN(S(=O)(=O)c3cccc4nsnc34)C2)c1 (stereo not drawn),–
CCn1ccnc1C(O)c1ccccc1OC (stereo not drawn),–
CCc1cccc(NC(=O)C2CCCC2)c1,–
Cc1ccc(-n2c(SCC(=O)Nc3cccc(S(N)(=O)=O)c3)nc3ccccc32)cc1,–
COC(=O)C(Cc1cnc(Cl)s1)(C(=O)OC)c1ccccc1[N+](=O)[O-],–
COc1ccc2nc(NC(=O)Nc3ccccc3)sc2c1,–
CCOCCCNC(=O)CSc1nc2nc(C)c(Cc3ccccc3)c(C)n2n1,–
Cc1ccc(C2C(C#N)=C(N)Oc3n[nH]c(-c4cccs4)c32)s1 (stereo not drawn),–
COc1ccccc1NC(=O)CSc1nnc(-c2ccncc2)o1,–
CSc1ccc(OC2CCCCC2NS(=O)(=O)c2ccc(Cl)cc2)cc1 (stereo not drawn),–
N#Cc1c2c(c(=S)n(-c3ccccc3)c1N)CCCC2,273
O=C(Nc1cccc2cccnc12)c1ccc2c(c1)OCCO2,–
CC1CCN(S(=O)(=O)c2ccc3nc(-c4ccccn4)cc(C(=O)NCCN(C)Cc4ccccc4)c3c2)CC1,–
O=S(=O)(Nc1cccc2c1CCCC2)c1ccc(Cl)cc1,–
O=C(CSc1ncccn1)NN=C1CCCCCC1,–
COc1ccc(OC)c(CNC(=O)C2CCN(S(C)(=O)=O)CC2)c1,–
N#CC1=C(N)Oc2n[nH]c(-c3cccs3)c2C1C1CCCCC1 (stereo not drawn),110
CC(C)(C)C(=O)NC(=S)NNC(=O)C(c1ccccc1)c1ccccc1,–
CCCn1c2c(c(O)c(C(=O)Nc3nc4ccccc4s3)c1=O)CCCC2,–
Cn1nnnc1SCC(=O)Nc1ccccc1[N+](=O)[O-],–
O=C(Nc1ccc2nc3n(c(=O)c2c1)CCCC3)c1cccc([N+](=O)[O-])c1,–
O=C(c1ccc(F)cc1)N1CCCCC(S(=O)(=O)c2ccccc2)C1=O (stereo not drawn),–
N/C(=N\OC(=O)CCCOc1ccccc1)c1ccncc1,–
O=C(Nc1ccccc1CC[N+](=O)[O-])N1CCN(c2ccccc2)CC1,–
SMILES,Insulin prom act
Cc1ccc(NC(=O)NNC(=O)c2cccs2)cc1,–
O=C(c1ccco1)N1CCN(C(c2ccccn2)c2nnnn2C2CCCC2)CC1 (stereo not drawn),–
CCCCN1C(=O)/C(=C/C=C2/CC(C)(C)CN2C)SC1=S,270
Cc1cccc(-c2nc(CN3CCCC(C(=O)NC4CCC(C)CC4)C3)c(C)o2)c1 (stereo not drawn),136
CCOC(=O)NC(=O)c1cn(CCN(C)C)c(=O)[nH]c1=O,–
CC(C)(C)NC(=O)c1ccncc1,–
COC(=O)C1CSC(C(=O)OC)N1C(=O)Nc1ccc(Cl)cc1 (stereo not drawn),–
CCc1cccc(NC(=O)C2CCCN(S(=O)(=O)c3c(C)[nH]c(=O)[nH]c3=O)C2)c1 (stereo not drawn),82.8
COc1ccc(/C=C/C(=O)OCC(=O)Nc2cc(C(F)(F)F)ccc2Cl)cc1,–
CCNS(=O)(=O)c1ccc(NC(=O)c2ccccc2OCC)cc1,–
CSc1ccc(CN(C)CC(=O)Nc2c(F)cccc2F)cc1,–
COc1ccc(NC(=O)CSc2nnnn2C)cc1,–
O=C(COC(=O)c1ccc(Br)o1)Nc1cccc(S(=O)(=O)N2CCCCCC2)c1,–
CCC1(C)Cc2ccccc2C(=S)N1 (stereo not drawn),–
Cc1ccc(N2C(=O)/C(=C\c3ccco3)SC2=S)cc1,–
Cn1c(-c2cccs2)[n+](C)c2ccccc21,–
Cc1cc(NCCO)c2ccccc2n1,–
CCOc1ccc(NC(=O)CSc2nnc(Cn3cnc4ccccc43)n2C)cc1,–
O=C(Nc1ccccc1N1CCOCC1)c1ccc2c(c1)OCO2,366.7
CCOc1ccc(N=Nc2c(C)noc2C)cc1,–
O=C(CSc1nnc(-c2ccccc2)n1Cc1ccccc1)NNC(=O)c1ccccc1O,–
CC(=O)c1c(C(C)=O)c(C)n(-c2ccc(O)cc2)c1C,–
Cc1cc(C)n2nc(N)c(N=Nc3cccc(Cl)c3)c2n1,–
CCCNc1c(F)c(F)c2c(C)c3ccccc3nc2c1F,160.0
COc1cc(C(=O)N/N=C2\CCS(=O)(=O)c3ccc(F)cc32)cc(OC)c1OC,–
SMILES,Insulin prom act
CCc1ccc(C(C(=O)NCCOC)N(C(=O)Cn2nnc3ccccc32)c2cccnc2)cc1 (stereo not drawn),450
O=C(Nc1ccc(S(=O)(=O)N2CCCCC2)cc1)c1ccc(CN2CCc3ccccc3C2)cc1,–
COc1ccc(-c2nc(CS(=O)CC(=O)NCCCN3CC(C)CC(C)C3)c(C)o2)cc1OC (stereo not drawn),–
CCOc1cccc(N2C(=O)CC(N3CCN(c4ccc(S(=O)(=O)CC)cc4)CC3)C2=O)c1 (stereo not drawn),80
CCCCC(=O)Nc1ccc(NC(=O)c2ccc(C)c([N+](=O)[O-])c2)cc1OC,–
CCOCCc1nnc(NC(=O)Cc2ccccc2)s1,–
CCCC(c1nnnn1C1CCCC1)N1CCN(C(=O)c2ccco2)CC1 (stereo not drawn),181
CCN(C(=O)c1cn(C)c(=O)c2cc(OC)c(OC)cc12)c1ccccc1C,–
O=C1C=CC(O)(c2cc(=O)c3c(O)cc(O)cc3o2)C=C1,–
O=S(=O)(NCc1cccnc1)c1ccc2c(c1)OCCO2,469
Cc1ccc(S(=O)(=O)NNC(=O)c2cccc(O)c2)cc1,–
CC(Sc1nncs1)C(=O)Nc1ccc2c(c1)OCO2 (stereo not drawn),–
N#Cc1c(NCCCO)nc(-c2ccccc2)c2c1CCCC2,–
COC(=O)c1cn(C(=O)c2cccc(C)c2)c2ccccc12,483
COc1ccc(C(=O)NC(=S)Nc2ccccc2N2CCOCC2)cc1Br,–
O=S(=O)(NC1CCCCC1Nc1ccccc1)c1ccccc1 (stereo not drawn),–
Cc1nc2ccc(Nc3ccncc3)cc2s1,–
O=[N+]([O-])c1cc(S(=O)(=O)N2CCCC2)ccc1SCCO,–
CCN1/C(=C/C=C/c2oc3ccc(-c4ccccc4)cc3[n+]2CC)Oc2ccc(-c3ccccc3)cc21,809[fluoresces]
Cc1ccc(CCC(=O)Nc2ccccc2F)s1,–
Cc1nc2ccc(NC(=O)CCS(=O)(=O)c3ccc(Cl)cc3)cc2s1,–
O=C(NCCCn1ccnc1)c1cccc(S(=O)(=O)Nc2ccccc2F)c1,–
Cc1nc(N(C)C)ncc1C(=O)O,–
COc1ccc(-n2c(Cc3cc(=O)[nH]c(=O)[nH]3)nnc2SCC(=O)Nc2cc(C(F)(F)F)ccc2Cl)cc1,255.0
O=C(CCc1nc2ccccc2[nH]c1=O)OCC(=O)c1ccc(Cl)cc1,–
SMILES,Insulin prom act
CCN(c1ccccc1)S(=O)(=O)c1ccc(C(=O)NCCCn2ccnc2)cc1,–
COc1cccc2c1C(=O)c1c(O)c3c(c(O)c1C2=O)C[C@@](O)(C(C)=O)C[C@@H]3O[C@H]1C[C@H](N)[C@H](O)[C@H](C)O1,354
Cc1cc(C)nc(N/N=C/c2ccccc2)n1,–
Cc1ccc(-c2cc(C(=O)NCC3CCCO3)no2)cc1 (stereo not drawn),–
CC(C)(C)NC(=O)/C=C/c1ccc(C(F)(F)F)cc1,322
Cc1ccc(NC(=S)Nc2ccc(C(C)C)cc2)cc1S(=O)(=O)N1CCCCCC1,–
